Assay results from PMC7086808 (Archives of Virology, 2009).

Legend:
[1] = test system: Coxsackie virus B5 (CVB5); assay: Virucidal assay; type: cell-based; conditions: Enterovirus B, B5|CVB5, HEp-2, 1 h
How it was run: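 CVB5 suspension mixed with twofold serial dilutions (0.5 to 20 μg/ml) for 1 h at 37°C, then added to confluent HEp-2 cells for 1 h. Inoculum removed, cells rinsed with PBS and incubated in test medium. CPE scored by microscopy and MTT; IC50 derived as mean ± SD of three independent experiments.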

[2] = test system: Coxsackie virus B5 (CVB5); assay: MTT/CPE antiviral assay, compound treatment after virus infection; type: cell-based; conditions: for IC50: Enterovirus B
How it was run: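 Confluent HEp-2 monolayers infected with CVB5 at 100 TCID50/0.1 ml for 1 h, washed with PBS, then overlaid with twofold serial dilutions in 2% serum test medium, dosed daily. CPE scored by light microscopy and quantified by MTT (OD 540/690 nm). IC50 derived, TI = CC50/IC50; mean ± SD from three independent experiments.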

guinea pigs = conditions: single-dose oral administration; cited from earlier work
[3] = cited from earlier work
[4] = Storage stability of compound preparations; type: physicochemical; conditions: DMSO/test medium preparations; freezing and short-term storage (1 month at 4°C)
CVB5 RNA = assay: Semi-quantitative detection of viral RNA by RT-PCR; type: cell-based, Coxsackie virus B5; conditions: cells treated after infection with 0.3-40 μg/ml
animals = conditions: cited from earlier work
MTT cytotoxicity assay = type: cell-based; conditions: human, HEp-2 cells (uninfected)
How it was run: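 HEp-2 cells seeded at 2 × 10⁴/well and grown to subconfluence, then given serial twofold dilutions in test medium with 2% serum; four uninfected wells per dilution; compound re-added daily; controls had 0.05% DMSO. Read-out: MTT (5 mg/ml in PBS, 4 h), formazan dissolved in DMSO, OD at 540/690 nm. Expressed as % of untreated; CC50 derived; dilutions in triplicate.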

rats = conditions: single-dose oral administration; cited from earlier work
mice = conditions: single-dose oral administration; cited from earlier work
[5] = test system: Coxsackie virus B5 (CVB5); assay: MTT/CPE antiviral assay, compound treatment before virus infection; type: cell-based
How it was run: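 HEp-2 cells pretreated with twofold serial dilutions in MEM for 24 h at 37°C, 5% CO2. Compound then removed and cells washed twice with PBS before challenge with 100 TCID50/0.1 ml CVB5 for 1 h. After two more washes, cells kept in test medium until CPE appeared; scored microscopically and by MTT. IC50 and TI (CC50/IC50); mean ± SD of three experiments.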

[6] = test system: Coxsackie virus B5 (CVB5); assay: Coxsackie virus B5 infection in mice; type: in vivo, BALB/c mice; conditions: for mean virus yield of hearts: plaque assay

CCOC(=O)c1c(CSc2ccccc2)n(C)c2cc(Br)c(O)c(CN(C)C)c12.Cl.O [Arbidol, ethyl-6-bromo-4-[(dimethylamino)-methyl]-5-hydroxy-1-methyl-2-[(phenylthio)methyl]-indole-3-carboxylate hydrochloride monohydrate]
IC50 [1]: 2.66 ± 0.4 µg/mL
IC50 ([2]; B5|CVB5, HEp-2): 6.62 ± 1.1 µg/mL
IC50 ([2]; B5|CVB5, read-out: 50% inhibitory concentration (IC50), CPE of CVB5): 2.66 to 6.62 µg/mL
TI (CC50/IC50) ([2]; drug added after infection, HEp-2 cells): 12.45
LD50 (50% lethal dose) (guinea pigs): 4,000 mg/kg
half-life in cultured cells [3]: about 18 h
efficacy of preparations upon storage [4]: did not appear to change
ratio of CVB5 RNA to β-actin (RT-PCR) (CVB5 RNA): decreased with increasing dose
pathologic changes on long-term intake (animals; animals, clinical, hematological, biochemical, pathological data): did not show pathologic changes
mutagenic or teratogenic activity (animals; at therapeutic doses): no mutagenic or teratogenic activity
CC50 (MTT cytotoxicity assay): 82.1 µg/mL
LD50 (50% lethal dose) (rats): 3,000 mg/kg
LD50 (50% lethal dose) (mice): 687 mg/kg
IC50 ([5]; Enterovirus B, B5|CVB5, HEp-2): 30.3 ± 1.6 µg/mL
TI (CC50/IC50) ([5]; drug added before infection, HEp-2 cells): 2.7
lung index vs viral control group ([6]; 25 mg/kg body weight/day p.o.): significantly lower
mean virus yield of hearts ([6]; 25 mg/kg body weight/day p.o. for 6 days): 10^3 viral plaques/heart
survival by day 30 ([6]; 25 mg/kg body weight/day p.o., eight mice per group): half of them had survived
clinical observations during the 30-day period ([6]; 50 mg/kg body weight/day p.o.): did not show abnormalities
lung index vs normal group ([6]; 50 mg/kg body weight/day p.o.): no significant difference
lung index vs viral control group ([6]; 50 mg/kg body weight/day p.o.): significantly lower
mean virus yield of hearts ([6]; 50 mg/kg body weight/day p.o. for 6 days): 10^2 viral plaques/heart
survival rate ([6]; 50 mg/kg body weight/day p.o. once a day for 6 days): significantly enhanced
body weight ([6]; 50 mg/kg body weight/day p.o., 30-day period): slight weight loss
